Measured values from different studies.
Protocols differ between the studies behind these lines.

With `CC(C)(C)c1ccc(O)c(CN(Cc2cc(C(C)(C)C)ccc2O)C2CCC(NC(N)=O)CC2)c1` (stereo not shown) the clearance was 26.7 mL/min/kg (male C57BL/6 mouse, plasma; intraperitoneal, 25 mg/kg, single dose).
`C#Cc1cnc2nc(O)n(C(CC)CC)c2n1` has a clearance of 4.3 mL/min/kg (male beagle dog, plasma; intravenous, 1 mg/kg).
`COc1ccnc(CNC(=O)c2cn(Cc3ccc(Cn4ccccc4=O)cc3)nc2C(F)(F)F)c1F` gave a Cmax of 200 ng/mL (male beagle dog, plasma; oral, 1 mg/kg).
With `CCc1cc(OC)c2nccc(N3CCc4c(cc(Cn5ccnc5)cc4-c4cn(C)nc4C(F)(F)F)C3=O)c2c1` the C0 was 4310 ng/mL (male CD-1 mouse, plasma; intravenous, 3 mg/kg).
The Cmax of `COCc1nn(Cc2ccc(Cn3ccccc3=O)cc2)cc1C(=O)NCc1c(F)ccc(OC)c1F` is reported as 163 ng/mL (male beagle dog, plasma; oral, 1 mg/kg).
`CNC(=O)c1cc(OC)cc2c(N3CCc4c(cc(Cn5ccnc5)cc4-c4cn(C)nc4C(F)(F)F)C3=O)ccnc12` has a C0 of 8370 ng/mL (male CD-1 mouse, plasma; intravenous, 3 mg/kg).
With `C=CC(=O)N1CC2CC(n3nc(-c4ccc(C(=O)Nc5ccccn5)cc4)c4c(N)ncnc43)CC2C1` (stereo not shown) the Tmax was 4 h (male Wistar rat, plasma; oral, 100 mg/kg).
`CC[C@@H]1CN(C(=O)NCC(F)(F)F)C[C@@H]1c1cnc2cnc3[nH]ccc3n12` has a Cmax of 89.4 ng/mL (beagle dog, plasma; oral, 1 mg/kg, single dose).
The C0 of `CCc1cc(C(=O)NC)c2nccc(N3CCc4c(cc(Cn5ccnc5)cc4-c4cn(C)nc4C(F)(F)F)C3=O)c2c1` is reported as 7560 ng/mL (male CD-1 mouse, plasma; intravenous, 3 mg/kg).
With `COc1cc2c3c(n(CCCN4CCOCC4)c(=O)c2cc1OC)-c1cc2c(cc1C3=O)OCO2` the Cmax was 547 ng/mL (female beagle dog, plasma; intravenous, 100 mg/m², infusion).
For `COc1ccc2c(c1OCc1ccccc1)C[C@@H](C(=O)O)N(C(=O)C(c1ccccc1)c1ccccc1)C2`, the Cmax was 2710 ng/mL (male beagle dog, plasma; oral, 3 mg/kg).
The haemolysis of `C[C@@H]1[C@H](O)[C@@H](C)/C=C/C=C/C=C/C=C/C=C/C=C/C=C/[C@H](O[C@@H]2O[C@H](C)[C@@H](O)[C@H](N)[C@@H]2O)C[C@@H]2O[C@](O)(C[C@@H](O)C[C@@H](O)[C@H](O)CC[C@@H](O)C[C@@H](O)CC(=O)O[C@H]1C)C[C@H](O)[C@H]2C(=O)O` is reported as 100% (haemolysis; rabbit; 64 µg/mL, 1 h).
`COc1ccc2nc(-c3ccccn3)c(N(C)c3ccc(F)cc3)n2c1` has a CL/F of 917 mL/min/kg (male CD-1 mouse, plasma; oral, 50 mg/kg, fasted).
`CC(C)Oc1c(NC(=O)c2ccc(NC(=O)[C@H](CC(N)=O)NC(=O)c3ccc(NC(=O)c4ccc(C#N)cc4)cc3)cc2)ccc(C(=O)Nc2ccc(C(=O)O)cc2)c1O` gave a CL/F of 163 mL/min/kg (male CD-1 mouse, plasma; subcutaneous, 5 mg/kg, single dose).
For `CC(C)(Nc1nc(-c2ccccn2)nc2ccccc12)c1ccccn1`, the C0 was 1800 ng/mL (female BALB/c mouse, plasma; intravenous, 1 mg/kg).
With `CCn1c(=O)c(-c2cc(NC(=O)Nc3ccccc3)c(F)cc2Br)cc2cnc(NC)cc21` the CL/F was 21 mL/min/kg (beagle dog, plasma; oral, 5 mg/kg, single dose).
